Measured values of several laboratories.
Compare with care: the assays were run in different laboratories.
Target: Cholecystokinin receptor type A (CCKAR, Homo sapiens, UniProt P32238)
Sequence (P32238 1-428, as in one of the studies): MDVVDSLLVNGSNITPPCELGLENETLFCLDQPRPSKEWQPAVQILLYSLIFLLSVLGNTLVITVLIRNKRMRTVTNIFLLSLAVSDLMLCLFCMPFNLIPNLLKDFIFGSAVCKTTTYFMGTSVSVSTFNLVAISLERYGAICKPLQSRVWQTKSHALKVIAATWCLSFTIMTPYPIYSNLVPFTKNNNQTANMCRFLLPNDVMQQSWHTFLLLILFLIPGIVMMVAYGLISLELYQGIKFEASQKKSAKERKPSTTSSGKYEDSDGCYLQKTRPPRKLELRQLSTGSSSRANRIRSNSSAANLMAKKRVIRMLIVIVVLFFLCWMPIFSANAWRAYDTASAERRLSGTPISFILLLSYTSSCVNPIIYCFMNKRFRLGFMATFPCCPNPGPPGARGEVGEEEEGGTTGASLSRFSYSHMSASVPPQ

Structure (SMILES)	assay	setting	endpoint	value
Nc1ncc(-c2nc(N3CCOCC3)nc(N3CCOCC3)n2)c(C(F)F)n1	cell-free assay	10 µM	remaining signal	118%
c1ccc(C(NCCNC(c2ccccc2)c2ccccc2)c2ccccc2)cc1	cell-free assay	10 µM	inhibition	7%
CCN(CC)CCCC[C@H](NC(=O)[C@H](CC(C)C)NC(=O)[C@H](C)NC(=O)[C@H](Cc1ccccc1)NC(=O)c1ccc(C(C)(C)C)cc1)C(=O)N[C@@H](CO)C(=O)OC	ligand displacement, radioligand	10 µM	remaining binding	67.2%
Clc1ccc2c(C3CCN(CCc4c[nH]c5ccccc45)CC3)c[nH]c2c1	ligand displacement, radioligand	10 µM	inhibition	25%
COc1ccc(S(=O)(=O)N2CCCCC2)cc1C	ligand displacement, radioligand	10 µM	inhibition	< 30%
Cc1ncc(C)n2nc(/C=C/c3nc(N4CCCC4)cc(N4CCOCC4)n3)nc12	ligand displacement	10 µM	inhibition	-33%
CN(CCN1CCC(OC(=O)Nc2ccccc2-c2ccccc2)CC1)C(=O)c1ccc(CN2CCC(C(N)=O)CC2)cc1	ligand displacement, radioligand	1 µM	inhibition	2%
C[C@H](C(=O)N[C@H]1COc2ccccc2[C@@H]1S(C)(=O)=O)c1ccc(F)cc1	cell-free assay	10 µM	inhibition	-11%
O=C(Nc1cccnn1)N1CCN([C@@H]2CCOc3cc(C(F)(F)F)ccc32)CC1	cell-free assay	20 µM	inhibition	20%
